In assay [1] the target is T1, IgG receptor FcRn large subunit p51 (Homo sapiens, UniProt P55899). The assay is described as follows: Inhibition of human IgG binding to soluble human FcRn by ELISA. In short, it runs like this: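 Biotinylated soluble human FcRn immobilized on neutravidin plates, incubated with hIgG (3 nM, constant) and peptide at varying concentrations for 2 h at 37 °C. After washing, bound hIgG detected with peroxidase-conjugated hIgG-specific Fab fragments.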

In assay [2] the target is T1, IgG receptor FcRn large subunit p51. The assay is described as follows: Binding affinity to human FcRn at pH 6 by surface plasmon resonance assay. The procedure, abridged:
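Soluble human FcRn coupled to the dextran surface of a CM5 chip; peptide dilutions flowed over the chip. The equilibrium response at each dilution was plotted against concentration and fitted to a steady-state affinity model to give Kd.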
(SPR reads the build-up and loss of mass on a sensor chip optically.)

pIC50, pKd: −log10 of the molar value. Square brackets hold non-standard residues; d marks the D form. Peptide text beside a SMILES is read from it. NMeA = CN[C@@H](C)C(=O)O; βAla = NCCC(=O)O

T1 sequence (P55899 whole entry, the tested form may be a part): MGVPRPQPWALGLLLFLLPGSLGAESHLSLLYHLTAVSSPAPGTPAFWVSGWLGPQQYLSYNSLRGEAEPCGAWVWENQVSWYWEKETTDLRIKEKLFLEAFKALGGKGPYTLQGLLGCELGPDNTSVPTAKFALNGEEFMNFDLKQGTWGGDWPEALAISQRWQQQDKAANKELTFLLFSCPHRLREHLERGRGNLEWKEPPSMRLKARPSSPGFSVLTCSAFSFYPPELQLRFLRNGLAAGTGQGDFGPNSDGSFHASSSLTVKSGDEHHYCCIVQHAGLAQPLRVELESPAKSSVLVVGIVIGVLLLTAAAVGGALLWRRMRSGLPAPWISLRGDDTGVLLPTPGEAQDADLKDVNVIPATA

In the case of `CC(C)C[C@H](NC(=O)CNC(=O)CNC(=O)[C@H](Cc1ccccc1)NC(=O)[C@H](Cc1cnc[nH]1)NC(=O)CNC(=O)[C@@H](NC(=O)[C@H](CS)NC(=O)[C@@H](N)Cc1ccccc1)[C@@H](C)O)C(=O)N[C@@H](Cc1ccc(O)cc1)C(=O)N1CCC[C@H]1C(=O)N[C@@H](CS)C(=O)N[C@@H](CC(N)=O)C(=O)NCC(=O)N1CCC[C@H]1C(=O)O`, in assay [1], the pIC50 (usually the negative decadic logarithm of the IC50, by convention in mol/L) was 4.17. Besides, the pKd (in general, the Kd on a negative log10 scale, so that one unit is a factor of ten) in assay [2] is 4.96.
`CC(C)C[C@H](NC(=O)CNC(=O)CNC(=O)[C@H](Cc1cccc(Cl)c1)NC(=O)[C@H](Cc1cnc[nH]1)NC(=O)CNC(=O)[C@@H](NC(=O)[C@@H](NC(=O)[C@H](Cc1ccccc1)NC(=O)[C@H](CCCNC(=N)N)NC(=O)[C@@H](N)CCC(N)=O)C(C)(C)S)[C@@H](C)O)C(=O)N[C@@H](Cc1ccc(O)cc1)C(=O)N1CCC[C@H]1C(=O)N[C@@H](CS)C(=O)O` gave a pIC50 in assay [1] of 5.43. In assay [2], this compound showed a pKd of 3.64.
The corresponding values for `CC(C)C[C@H](NC(=O)CNC(=O)CNC(=O)[C@H](Cc1ccccc1)NC(=O)[C@H](Cc1cnc[nH]1)NC(=O)CNC(=O)[C@@H](NC(=O)[C@@H](N)CS)[C@@H](C)O)C(=O)N[C@@H](Cc1ccc(O)cc1)C(=O)N1CCC[C@H]1C(=O)N[C@@H](CS)C(=O)O` (H-CTGHFGGLYPC-OH) are 3.96 and 4.70.
The corresponding values for `CC(C)C[C@@H](C(=O)N[C@@H](Cc1ccc(O)cc1)C(=O)N1CCC[C@H]1C(=O)N[C@@H](CS)C(=O)O)N(C)C(=O)CN1CCCC[C@@H](NC(=O)[C@H](Cc2ccccc2)NC(=O)[C@H](Cc2cnc[nH]2)NC(=O)CNC(=O)[C@@H](NC(=O)[C@H](NC(=O)[C@H](Cc2ccccc2)NC(=O)[C@@H](N)CCCNC(=N)N)C(C)(C)S)[C@@H](C)O)C1=O` are 6.21 and 7.36.
The corresponding values for `CC(C)C[C@H](NC(=O)[C@@H](CCCN=C(N)N)NC(=O)CNC(=O)[C@H](Cc1ccccc1)NC(=O)[C@H](Cc1cnc[nH]1)NC(=O)CNC(=O)[C@@H](NC(=O)[C@@H](NC(=O)[C@H](Cc1ccccc1)NC(=O)[C@H](CCCN=C(N)N)NC(=O)[C@@H](N)CCC(N)=O)C(C)(C)S)[C@@H](C)O)C(=O)N[C@@H](Cc1ccc(O)cc1)C(=O)N1CCC[C@H]1C(=O)N[C@@H](CS)C(=O)N[C@@H](CC(N)=O)C(=O)NCC(=O)N1CCC[C@H]1C(=O)O` are 5.09 and 6.08.
`CC(C)C[C@@H](C(=O)N[C@@H](Cc1ccc(O)cc1)C(=O)N1CCC[C@H]1C(=O)N[C@@H](CS)C(=O)O)N(C)C(=O)CN(C)C(=O)CNC(=O)[C@H](Cc1ccccc1)NC(=O)[C@H](Cc1cscn1)NC(=O)CNC(=O)[C@@H](NC(=O)[C@@H](NC(=O)[C@H](Cc1ccccc1)NC(=O)[C@@H](N)CCCN=C(N)N)C(C)(C)S)[C@@H](C)O` had a pIC50 in assay [1] of 5.80. Besides, the pKd in assay [2] is 6.08.
Turning to `CC(C)C[C@H](NC(=O)CNC(=O)CNC(=O)[C@@H](NC(=O)[C@H](Cc1cnc[nH]1)NC(=O)CNC(=O)[C@@H](NC(=O)[C@@H](NC(=O)[C@H](Cc1ccccc1)NC(=O)[C@H](CCCN=C(N)N)NC(=O)[C@@H](N)CCC(N)=O)C(C)(C)S)[C@@H](C)O)c1ccccc1)C(=O)N[C@@H](Cc1ccc(O)cc1)C(=O)N1CCC[C@H]1C(=O)N[C@@H](CS)C(=O)N[C@@H](CC(N)=O)C(=O)NCC(=O)N1CCC[C@H]1C(=O)O`, the negative-log IC50 (pIC50) in assay [1] was < 3.90. Also, the pKd in assay [2] was < 3.60.
The compound `CC(C)C[C@H](NC(=O)CN1CCCC[C@@H](NC(=O)[C@H](Cc2ccccc2)NC(=O)[C@H](Cc2cnc[nH]2)NC(=O)CNC(=O)[C@@H](NC(=O)[C@@H](NC(=O)[C@H](Cc2ccccc2)NC(=O)[C@@H](N)CCCN=C(N)N)C(C)C)[C@@H](C)O)C1=O)C(=O)N[C@@H](Cc1ccc(O)cc1)C(=O)N1CCC[C@H]1C(=O)N[C@@H](C)C(=O)O` had a pIC50 in assay [1] of 4.64. The compound also showed a pKd in assay [2] of 5.64.
For `CC(C)C[C@H](NC(=O)CNC(=O)CNC(=O)[C@H](Cc1ccccc1)NC(=O)[C@H](Cc1cnc[nH]1)NC(=O)[C@@H](C)NC(=O)[C@@H](NC(=O)[C@H](CS)NC(=O)[C@H](Cc1ccccc1)NC(=O)[C@H](CCCN=C(N)N)NC(=O)[C@@H](N)CCC(N)=O)[C@@H](C)O)C(=O)N[C@@H](Cc1ccc(O)cc1)C(=O)N1CCC[C@H]1C(=O)N[C@@H](CS)C(=O)N[C@@H](CC(N)=O)C(=O)NCC(=O)N1CCC[C@H]1C(=O)O`, the pIC50 in assay [1] is < 3.90. In addition, the pKd in assay [2] was < 3.60.
`CC(C)C[C@H](NC(=O)CNC(=O)CNC(=O)[C@@H](NC(=O)[C@H](Cc1cnc[nH]1)NC(=O)CNC(=O)[C@@H](NC(=O)[C@@H](NC(=O)[C@H](Cc1ccccc1)NC(=O)[C@H](CCCN=C(N)N)NC(=O)[C@@H](N)CCC(N)=O)C(C)(C)S)[C@@H](C)O)C(c1ccccc1)c1ccccc1)C(=O)N[C@@H](Cc1ccc(O)cc1)C(=O)N1CCC[C@H]1C(=O)N[C@@H](CS)C(=O)O` had a pIC50 in assay [1] of 4.49. Besides, the pKd in assay [2] is 3.64.
On to `CC(C)C[C@H](NC(=O)CNC(=O)CNC(=O)[C@H](Cc1ccccc1)NC(=O)[C@H](Cc1cnc[nH]1)NC(=O)CNC(=O)[C@@H](NC(=O)[C@H](CS)NC(=O)[C@H](Cc1ccccc1)NC(=O)[C@H](CCCNC(=N)N)NC(=O)[C@@H](N)CCC(N)=O)[C@@H](C)O)C(=O)N[C@@H](Cc1ccccc1)C(=O)N1CCC[C@H]1C(=O)N[C@@H](CS)C(=O)N[C@@H](CC(N)=O)C(=O)NCC(=O)N1CCC[C@H]1C(=O)O`, for which the pIC50 in assay [1] is < 3.90. This compound also gave a pKd in assay [2] of 3.64.
`CC(C)C[C@H](NC(=O)CNC(=O)CNC(=O)[C@H](Cc1ccccc1)NC(=O)[C@H](Cc1cnc[nH]1)NC(=O)CCNC(=O)[C@@H](NC(=O)[C@H](CS)NC(=O)[C@H](Cc1ccccc1)NC(=O)[C@H](CCCNC(=N)N)NC(=O)[C@@H](N)CCC(N)=O)[C@@H](C)O)C(=O)N[C@@H](Cc1ccc(O)cc1)C(=O)N1CCC[C@H]1C(=O)N[C@@H](CS)C(=O)N[C@@H](CC(N)=O)C(=O)NCC(=O)N1CCC[C@H]1C(=O)O` (H-QRFCT[βAla]HFGGLYPCNGP-OH): in assay [1], the pIC50 is < 3.90. Moreover, the pKd in assay [2] is < 3.60.
Regarding `CC(C)C[C@H](NC(=O)CNC(=O)CNC(=O)[C@H](Cc1ccccc1)NC(=O)[C@H](Cc1cnc[nH]1)NC(=O)CNC(=O)[C@@H](NC(=O)[C@H](CS)NC(=O)[C@H](C)NC(=O)[C@H](CCCN=C(N)N)NC(=O)[C@@H](N)CCC(N)=O)[C@@H](C)O)C(=O)N[C@@H](Cc1ccc(O)cc1)C(=O)N1CCC[C@H]1C(=O)N[C@@H](CS)C(=O)N[C@@H](CC(N)=O)C(=O)NCC(=O)N1CCC[C@H]1C(=O)O` (H-QRACTGHFGGLYPCNGP-OH), the negative logarithm of the IC50 (pIC50) in assay [1] was 4.02. The compound also gave a pKd in assay [2] of 4.55.
Regarding `CC(C)C[C@H](NC(=O)CNC(=O)CNC(=O)[C@H](Cc1ccccc1)NC(=O)[C@H](Cc1cnc[nH]1)NC(=O)CNC(=O)[C@H](C)N(C)C(=O)[C@H](CS)NC(=O)[C@H](Cc1ccccc1)NC(=O)[C@H](CCCNC(=N)N)NC(=O)[C@@H](N)CCC(N)=O)C(=O)N[C@@H](Cc1ccc(O)cc1)C(=O)N1CCC[C@H]1C(=O)N[C@@H](CS)C(=O)N[C@@H](CC(N)=O)C(=O)NCC(=O)N1CCC[C@H]1C(=O)O` (H-QRFC[NMeA]GHFGGLYPCNGP-OH), the pIC50 in assay [1] is 3.77. Also, the pKd in assay [2] was 4.74.
Take `CC(C)C[C@H](NC(=O)CNC(=O)CNC(=O)[C@H](Cc1ccc2ccccc2c1)NC(=O)[C@H](Cc1cnc[nH]1)NC(=O)CNC(=O)[C@@H](NC(=O)[C@@H](NC(=O)[C@H](Cc1ccccc1)NC(=O)[C@H](CCCN=C(N)N)NC(=O)[C@@H](N)CCC(N)=O)C(C)(C)S)[C@@H](C)O)C(=O)N[C@@H](Cc1ccc(O)cc1)C(=O)N1CCC[C@H]1C(=O)N[C@@H](CS)C(=O)N[C@@H](CC(N)=O)C(=O)NCC(=O)N1CCC[C@H]1C(=O)O`: the pIC50 in assay [1] was 4.05. In addition, the pKd in assay [2] is 4.96.
The corresponding values for `CC(C)C[C@H](NC(=O)C(C)(C)NC(=O)CNC(=O)[C@H](Cc1ccccc1)NC(=O)[C@H](Cc1cnc[nH]1)NC(=O)CNC(=O)[C@@H](NC(=O)[C@@H](NC(=O)[C@H](Cc1ccccc1)NC(=O)[C@H](CCCNC(=N)N)NC(=O)[C@@H](N)CCC(N)=O)C(C)(C)S)[C@@H](C)O)C(=O)N[C@@H](Cc1ccc(O)cc1)C(=O)N1CCC[C@H]1C(=O)N[C@@H](CS)C(=O)N[C@@H](CC(N)=O)C(=O)NCC(=O)N1CCC[C@H]1C(=O)O` are 5.62 and 6.32.
The like results for `CC(C)C[C@H](NC(=O)CNC(=O)CNC(=O)[C@H](Cc1ccccc1)NC(=O)[C@H](Cc1cnc[nH]1)NC(=O)CNC(=O)[C@@H](NC(=O)[C@H](CCC(=O)O)NC(=O)[C@H](Cc1ccccc1)NC(=O)[C@H](CCCNC(=N)N)NC(=O)[C@@H](N)CCC(N)=O)[C@@H](C)O)C(=O)N[C@@H](Cc1ccc(O)cc1)C(=O)N1CCC[C@H]1C(=O)N[C@@H](CCN)C(=O)N[C@@H](CC(N)=O)C(=O)NCC(=O)N1CCC[C@H]1C(=O)O` were, in that order, 4.07 and 4.66.
The corresponding values for `CC(C)C[C@H](NC(=O)CN1CCCC[C@@H](NC(=O)[C@H](Cc2ccccc2)NC(=O)[C@H](Cc2cnc[nH]2)NC(=O)CNC(=O)[C@@H](NC(=O)[C@H](NC(=O)[C@H](Cc2ccccc2)NC(=O)[C@@H](N)CCCNC(=N)N)C(C)(C)S)[C@@H](C)O)C1=O)C(=O)N[C@@H](Cc1ccc(O)cc1)C(=O)N1CCC[C@H]1C(=O)N[C@@H](CS)C(=O)O` are 6.19 and 6.99.
Compound `CC(C)C[C@H](NC(=O)CN1CCC[C@H](NC(=O)[C@H](Cc2ccccc2)NC(=O)[C@H](Cc2cnc[nH]2)NC(=O)CNC(=O)[C@@H](NC(=O)[C@H](NC(=O)[C@H](Cc2ccccc2)NC(=O)[C@@H](N)CCCN=C(N)N)C(C)(C)S)[C@@H](C)O)C1=O)C(=O)N[C@@H](Cc1ccc(O)cc1)C(=O)N1CCC[C@H]1C(=O)N[C@@H](CS)C(=O)O` showed a pIC50 in assay [1] of 5.14. This compound gave a pKd in assay [2] of 6.17.
For the compound `CC(C)C[C@H](NC(=O)[C@@H]1CCCN1C(=O)[C@H]1CCCN1C(=O)[C@H](Cc1ccccc1)NC(=O)[C@H](Cc1cnc[nH]1)NC(=O)CNC(=O)[C@@H](NC(=O)[C@@H](NC(=O)[C@H](Cc1ccccc1)NC(=O)[C@H](CCCN=C(N)N)NC(=O)[C@@H](N)CCC(N)=O)C(C)(C)S)[C@@H](C)O)C(=O)N[C@@H](Cc1ccc(O)cc1)C(=O)N1CCC[C@H]1C(=O)N[C@@H](CS)C(=O)N[C@@H](CC(N)=O)C(=O)NCC(=O)N1CCC[C@H]1C(=O)O`, the pIC50 in assay [1] is < 3.60. In addition, the pKd in assay [2] is < 4.00.
